Experimental data collected from several papers.
Lines come from different studies, so protocols differ.
DHODH: Dihydroorotate dehydrogenase (quinone), mitochondrial (DHODH, Homo sapiens, UniProt Q02127)
SCTR: Secretin receptor (SCTR, Homo sapiens, UniProt P47872)
SHMT2: Serine hydroxymethyltransferase, mitochondrial (SHMT2, Homo sapiens, UniProt P34897)
PIK3CG: Phosphatidylinositol 4,5-bisphosphate 3-kinase catalytic subunit gamma isoform (PIK3CG, Homo sapiens, UniProt P48736)

CCn1cc(C2CC2)c2c(CN3CCC(F)(F)C(C)(C)C3)n(C)nc2c1=O — IC50 (DHODH; enzyme activity; inhibitor; absorbance): > 100000 nM
CC1=NN(/C(=N/c2nnc(C)s2)Nc2ccc(C)c(C)c2)C(c2ccc(-c3cccc(C(F)(F)F)c3)cc2)S1 (centres unmarked) — EC50 (SCTR; cAMP; agonist; TR-FRET): 500 nM
CCn1cc(C2CC2)c2c(CN3CCC(C)(F)CC3)n(C)nc2c1=O — IC50 (DHODH; enzyme activity; inhibitor; absorbance): > 100000 nM
CC(=O)N(CC#Cc1cccc(C(N)=O)c1)C[C@H]1C[C@@H](n2ccc3c(Cl)ncnc32)[C@H](O)[C@@H]1O — Kd (SHMT2; binding; MST): 2110 nM
Cc1nc(Nc2ccc3c(c2)/C(=C/c2ccccc2Cl)C(=O)N3)c2ccccc2n1 — IC50 (PIK3CG; enzyme activity; inhibitor; ADP detection): 34.5 nM
CN[C@H]1CC[C@@H](c2ccc(Cl)c(Cl)c2)c2ccccc21 — Kd (SHMT2; binding; MST): 12000 nM
Cc1nc(Nc2ccc3c(c2)CC(=O)N3)c2ccccc2n1 — IC50 (PIK3CG; enzyme activity; inhibitor; ADP detection): 568 nM
Cc1nn(C2CC2)c(=O)c2nn(C)c(Cc3ccc(C(F)(F)F)c(C#N)c3)c12 — IC50 (DHODH; enzyme activity; inhibitor): 30000 nM
Cc1cc([C@@H](C)Nc2ccccc2C(=O)O)c2nc(N3CCC(F)(F)CC3)c(C#N)c(=O)n2c1 — IC50 (PIK3CG; enzyme activity; inhibitor; ADP detection): > 10000 nM
COc1cc2ncnc(Nc3ccc4c(c3)/C(=C/c3cccc(Cl)c3)C(=O)N4C)c2cc1OC — IC50 (PIK3CG; enzyme activity; inhibitor; ADP detection): 197 nM
CC1=NN(/C(=N\c2ccccc2F)Nc2nnc(C)s2)C(c2ccc(C)cc2)S1 (centres unmarked) — EC50 (SCTR; cAMP; agonist; TR-FRET): 19800 nM
CC[C@@](O)(c1cnc(C(F)(F)F)c(Cl)c1)c1c2ncn(C3CC3)c(=O)c2nn1C — IC50 (DHODH; enzyme activity; inhibitor; absorbance): 4000 to 6000 nM
CCCc1ccc(/N=C(/Nc2nnc(C)s2)N2N=C(C)SC2c2ccc(C)cc2)cc1 (centres unmarked) — EC50 (SCTR; cAMP; agonist; TR-FRET): > 50000 nM
COc1cc2ncnc(N(C)c3ccc4c(c3)/C(=C/c3cccc(Cl)c3)C(=O)N4C)c2cc1OC — IC50 (PIK3CG; enzyme activity; inhibitor; ADP detection): 118 nM
CC1=NN(/C(=N/c2nnc(C)s2)Nc2ccc(C)c(C)c2)C(c2ccc(F)cc2)S1 (centres unmarked) — EC50 (SCTR; cAMP; agonist; TR-FRET): 800 nM
Cc1noc(C)c1-c1cc(Cl)c(Nc2ccccc2C(=O)O)c(Cl)c1 — IC50 (DHODH; enzyme activity; inhibitor; absorbance): 1400 nM
COc1cc2ncnc(Nc3ccc4c(c3)/C(=C/c3ccccc3)C(=O)N4)c2cc1OC — IC50 (PIK3CG; enzyme activity; inhibitor; ADP detection): 109 nM
